Results published in ChEMBL document CHEMBL3098060, “Antitumor potential of conjugable valinomycins bearing hydroxyl sites: in vitro studies” (ACS Med Chem Lett, 2013).
Activity calls are given as the source filed them. No cut-off for these calls is given here.

Tests used:
A2780 [1] = assay: Cytotoxicity against human A2780 cells assessed as cell survival at 0.0001 to 10 uM by MTT assay; assay type: functional, cell-based; conditions: TDE = time-dependent effect
Summary of the method: (§1)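 Cells seeded at 10,000 per well and treated with 0.0001–10 μM. Incubated at 37 °C in CO2 for 24, 48 or 72 h. Viable cells measured by MTT conversion. Time course shown at a fixed 0.01 μM.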

C6 [2] = assay: Cytotoxicity against rat C6 cells assessed as cell survival after 24 to 72 hrs by MTT assay; assay type: functional, cell-based; summary of the method: as §1
C6 [3] = assay: Cytotoxicity against rat C6 cells assessed as cell survival at 0.0001 to 10 uM by MTT assay; assay type: functional, cell-based; conditions: TDE = time-dependent effect; summary of the method: as §1
C6 [4] = assay: Cytotoxicity against rat C6 cells after 72 hrs by MTT assay; assay type: functional, cell-based; conditions: C6, 72 h
Summary of the method: (§2)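 Cells exposed to 0.0001–10 μM for 72 h. Viability by MTT conversion, expressed as % of cells viable. IC50 taken as the concentration giving 50% inhibition of survival, from concentration–viability profiles. Three independent experiments, each in duplicate, averaged.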

MCF7 [5] = assay: Cytotoxicity against human MCF7 cells after 72 hrs by MTT assay; assay type: functional, cell-based; conditions: MCF7, 72 h; summary of the method: as §2
HepG2 [6] = assay: Cytotoxicity against human HepG2 cells after 72 hrs by MTT assay; assay type: functional, cell-based; conditions: HepG2, 72 h; summary of the method: as §2
A2780 [7] = assay: Cytotoxicity against human A2780 cells after 72 hrs by MTT assay; assay type: functional, cell-based; conditions: A2780, 72 h; summary of the method: as §2
C6 [8] = assay: Induction of apoptosis in rat C6 cells assessed as fragmentation of mitochondrial network at 50 nM after 72 hrs by MitoTracker Red CMXRos staining-based fluorescence microscopy; assay type: functional, cell-based
Summary of the method: (§3)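 C6 glioma cells seeded at 100,000 per well and treated 72 h at 37 °C, 5% CO2, with 50 nM or 1 μM depending on compound. Mitochondria stained with 25 nM MitoTracker Red CMXRos and network morphology imaged against untreated controls. Over 10 cells examined per experiment, 3 independent experiments.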

MCF7 [9] = assay: Induction of mitochondrial membrane depolarization in human MCF7 cells after 72 hrs by JC-1 staining-based FACS flow cytometric analysis (reference value: 1%); assay type: functional
MCF7 [10] = assay: Cell cycle arrest in human MCF7 cells assessed as accumulation at G2/M phase at 0.05 uM after 24 hrs by propidium iodide staining-based FACS flow cytometric analysis (reference value: 25.92%); assay type: functional
MCF7 [11] = assay: Cell cycle arrest in human MCF7 cells assessed as accumulation at S phase at 0.05 uM after 24 hrs by propidium iodide staining-based FACS flow cytometric analysis (reference value: 9.74%); assay type: functional
MCF7 [12] = assay: Cell cycle arrest in human MCF7 cells assessed as accumulation at G0/G1 phase at 0.05 uM after 24 hrs by propidium iodide staining-based FACS flow cytometric analysis (reference value: 64.34%); assay type: functional
HepG2 [13] = assay: Cytotoxicity against human HepG2 cells assessed as cell survival at 0.0001 to 10 uM by MTT assay; assay type: functional, cell-based; conditions: TDE = time-dependent effect; summary of the method: as §1
HepG2 [14] = assay: Cytotoxicity against human HepG2 cells assessed as cell survival after 24 to 72 hrs by MTT assay; assay type: functional, cell-based; summary of the method: as §1
MCF7 [15] = assay: Cytotoxicity against human MCF7 cells assessed as cell survival after 24 to 72 hrs by MTT assay; assay type: functional, cell-based; summary of the method: as §1
MCF7 [16] = assay: Cytotoxicity against human MCF7 cells assessed as cell survival at 0.0001 to 10 uM by MTT assay; assay type: functional, cell-based; conditions: TDE = time-dependent effect; summary of the method: as §1
A2780 [17] = assay: Cytotoxicity against human A2780 cells assessed as cell survival after 24 to 72 hrs by MTT assay; assay type: functional, cell-based; summary of the method: as §1
MCF7 [18] = assay: Cell cycle arrest in human MCF7 cells assessed as accumulation at G2/M phase at 5 uM after 24 hrs by propidium iodide staining-based FACS flow cytometric analysis (reference value: 25.92%); assay type: functional
MCF7 [19] = assay: Cell cycle arrest in human MCF7 cells assessed as accumulation at S phase at 5 uM after 24 hrs by propidium iodide staining-based FACS flow cytometric analysis (reference value: 9.74%); assay type: functional
MCF7 [20] = assay: Cell cycle arrest in human MCF7 cells assessed as accumulation at G0/G1 phase at 5 uM after 24 hrs by propidium iodide staining-based FACS flow cytometric analysis (reference value: 64.34%); assay type: functional
C6 [21] = assay: Selectivity ratio of IC50 for human MCF7 cells to IC50 for rat C6 cells; assay type: functional
Summary of the method: (§4)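 Ratio of two 72 h IC50 values, each from the same MTT viability assay. A2780, MCF-7, HepG2 and rat C6 glioma cells were treated at 0.0001–10 μM. Percent viability was calculated and IC50 taken as the concentration giving 50% survival inhibition. Means are from three independent experiments run in duplicate.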

HepG2 [22] = assay: Selectivity ratio of IC50 for human MCF7 cells to IC50 for human HepG2 cells; assay type: functional; summary of the method: as §4
A2780 [23] = assay: Selectivity ratio of IC50 for human A2780 cells to IC50 for rat C6 cells; assay type: functional; summary of the method: as §4
A2780 [24] = assay: Selectivity ratio of IC50 for human A2780 cells to IC50 for human HepG2 cells; assay type: functional; summary of the method: as §4
C6 [25] = assay: Induction of apoptosis in rat C6 cells assessed as fragmentation of mitochondrial network at 1 uM after 72 hrs by MitoTracker Red CMXRos staining-based fluorescence microscopy; assay type: functional, cell-based; summary of the method: as §3

| Structure (SMILES) | Activity (A2780 [1]) | Activity (C6 [2]) | Activity (C6 [3]) | IC50 (C6 [4]) [nM] | IC50 (MCF7 [5]) [nM] | IC50 (HepG2 [6]) [nM] | IC50 (A2780 [7]) [nM] | Activity (C6 [8]) | Activity (MCF7 [9]) [%] | Activity (HepG2 [13]) | Activity (HepG2 [14]) | Activity (MCF7 [15]) | Activity (MCF7 [16]) | Activity (A2780 [17]) | Activity (MCF7 [18]) [%] | Activity (MCF7 [19]) [%] | Activity (MCF7 [20]) [%] | also measured |
| --- | --- | --- | --- | --- | --- | --- | --- | --- | --- | --- | --- | --- | --- | --- | --- | --- | --- | --- |
| CC(C)[C@@H]1NC(=O)[C@H](C)OC(=O)[C@@H](C(C)C)NC(=O)[C@@H](C(C)C)OC(=O)[C@H](C(C)C)NC(=O)[C@H](C)OC(=O)[C@@H](C(C)(C)O)NC(=O)[C@@H](C(C)C)OC(=O)[C@H](C(C)C)NC(=O)[C@H](C)OC(=O)[C@@H](C(C)C)NC(=O)[C@@H](C(C)C)OC1=O | tde | Dose-dependent effect | tde | 2.4 | 3850 | 4.3 | 4530 | Active | 12.1 | tde | Dose-dependent effect | Dose-dependent effect | tde | Dose-dependent effect |  |  |  | Activity (MCF7 [10]): 21.49%; Activity (MCF7 [11]): 23.07%; Activity (MCF7 [12]): 55.44% |
| CC(C)[C@@H]1NC(=O)[C@H](C)OC(=O)[C@@H](C(C)C)NC(=O)[C@@H](C(C)C)OC(=O)[C@H](C(C)C)NC(=O)[C@H](C)OC(=O)[C@@H](C(C)C)NC(=O)[C@@H](C(C)C)OC(=O)[C@H](C(C)C)NC(=O)[C@H](C)OC(=O)[C@@H](C(C)C)NC(=O)[C@@H](C(C)C)OC1=O [VALINOMYCIN] | tde | Dose-dependent effect | tde | 0.4 | 1770 | 0.8 | 2180 | Active | 16 | tde | Dose-dependent effect | Dose-dependent effect | tde | Dose-dependent effect | 18.15 | 25.79 | 56.07 | Ratio IC50 (C6 [21]): 3; Ratio IC50 (HepG2 [22]): 3; Ratio IC50 (A2780 [23]): 3; Ratio IC50 (A2780 [24]): 3 |
| CC(C)[C@@H]1NC(=O)[C@H](C)OC(=O)[C@@H](C(C)C)NC(=O)[C@@H](C(C)(C)O)OC(=O)[C@H](C(C)C)NC(=O)[C@H](C)OC(=O)[C@@H](C(C)C)NC(=O)[C@@H](C(C)C)OC(=O)[C@H](C(C)C)NC(=O)[C@H](C)OC(=O)[C@@H](C(C)C)NC(=O)[C@@H](C(C)C)OC1=O |  |  | tde | 175 | > 10000 | 197 | > 10000 |  | 8.9 |  |  |  |  |  | 19.76 | 24.6 | 55.63 | Activity (C6 [25]): Active |
| CC(C)[C@@H]1NC(=O)[C@H](C)OC(=O)[C@@H](C(C)C)NC(=O)[C@@H](C(C)C)OC(=O)[C@H](C(C)(C)O)NC(=O)[C@H](C)OC(=O)[C@@H](C(C)C)NC(=O)[C@@H](C(C)C)OC(=O)[C@H](C(C)C)NC(=O)[C@H](C)OC(=O)[C@@H](C(C)C)NC(=O)[C@@H](C(C)C)OC1=O | tde | Dose-dependent effect | tde | 2.9 | 3910 | 4.9 | 2510 | Active | 15.6 | tde | Dose-dependent effect | Dose-dependent effect | tde | Dose-dependent effect | 16.9 | 25.57 | 57.53 |  |
